Compound activity (PubChem)
An excerpt weighted towards active compounds, which were near 2.4% of everything screened.
mABHD4 FP = inhibits mouse alpha/beta hydrolase domain 4; Q8VD66; purified mABHD4, FP-Rh probe fluorescence polarization; inhibition, % at 8.92 µM; 370,000 compounds, 0.54% hits; AID 720543;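 active = inhibition exceeding the mean over every tested compound plus 3 SD, cut at about 30% in these data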
Target sequence (Q8VD66 whole entry, looked up, the tested form may be a part): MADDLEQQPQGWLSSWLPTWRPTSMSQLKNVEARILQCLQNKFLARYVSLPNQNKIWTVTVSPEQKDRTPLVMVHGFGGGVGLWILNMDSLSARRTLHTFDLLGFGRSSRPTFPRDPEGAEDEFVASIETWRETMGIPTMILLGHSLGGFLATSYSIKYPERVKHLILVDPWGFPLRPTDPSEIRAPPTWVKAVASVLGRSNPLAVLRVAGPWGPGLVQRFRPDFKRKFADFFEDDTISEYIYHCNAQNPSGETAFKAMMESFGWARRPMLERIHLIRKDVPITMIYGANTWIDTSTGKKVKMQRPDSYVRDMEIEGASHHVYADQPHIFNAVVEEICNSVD
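Assay system: wild-type mouse ABHD4 protein; compound: single nominal dose of 8.92 µM, 0.89% DMSO final; schedule: 45 min + 60 min at 25 °C; measured by: FP readout, ex 525 nm / em 598 nm; evaluation: % inhibition of FP-Rh probe binding versus controls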
GASC-1 inh = blocks human GASC-1 demethylase activity. 330,000 compounds, 0.069% hits. GST-JMJD2C(1-420) H3K9me3 demethylation, DELFIA europium. Q9H3R0. inhibition, % at 2.35 µM;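 active = more than half of a compound's replicate wells show inhibition beyond 50%, single wells judged on their own value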;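 also: signal counts dimethyl H3K9 product captured on neutravidin plate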
SIAE inh = human SIAE inhibition, primary screen; inhibition, % at 9.66 µM; 370,000 compounds, 0.69% hits; Q9HAT2; SIAE FP-Rh probe binding, fluorescence polarization; AID 1053197;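 active = inhibition above a cutoff: mean of compounds within the control limits plus 3 SD of those, cut at about 17% in these data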
HTRA1 inhibitor = blocks human HTRA1 serine peptidase; 340,000 compounds, 0.5% hits; inhibition, % at 5.96 µM; recombinant HTRA1, FP-rhodamine activity-based probe, fluorescence polarization; in the data active = inhibition above about 36%
PRMT1 inh = blocks human protein arginine methyltransferase 1. Q99873. recombinant PRMT1, activity-based probe fluorescence polarization. inhibition, % at 2.79 µM. 370,000 compounds, 1.3% hits. AID 652257;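 active = inhibition above about 21% made by adding two undisclosed values, limit read from the data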
Target sequence (Q99873 whole entry, looked up): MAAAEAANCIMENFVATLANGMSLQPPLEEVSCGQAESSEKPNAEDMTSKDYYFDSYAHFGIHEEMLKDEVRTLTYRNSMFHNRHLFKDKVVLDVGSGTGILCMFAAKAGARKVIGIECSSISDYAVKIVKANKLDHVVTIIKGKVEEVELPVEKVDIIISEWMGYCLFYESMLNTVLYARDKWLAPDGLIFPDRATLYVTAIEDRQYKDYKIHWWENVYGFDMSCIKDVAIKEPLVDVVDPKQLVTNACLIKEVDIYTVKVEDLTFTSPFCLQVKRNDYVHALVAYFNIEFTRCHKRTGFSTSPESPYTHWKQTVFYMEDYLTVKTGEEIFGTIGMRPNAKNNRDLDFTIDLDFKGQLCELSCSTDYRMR
SIAE confirm = human SIAE inhibition, confirmation; AID 1117263; inhibition, % at 9.66 µM; shares compounds with SIAE inh; SIAE FP-Rh activity-based probe, fluorescence polarization; 2,300 compounds, 13% hits;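 active = mean inhibition of the replicates above the hit cutoff set in the primary screen, cut at about 17% in these data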;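 also: inhibitors lower polarization as more probe stays unbound to SIAE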
Each line names hits and unclear results; the compound was inactive in the other large screens (follow-up assays come after a bar, where shown).

COc1ccc(CN(C)CC(=O)Nc2ccccc2C(F)(F)F)c(OC)c1	SIAE inh 19.9 | SIAE confirm inactive
N=c1n(CCN2CCOCC2)c2ccccc2n1CC(=O)c1cccc([N+](=O)[O-])c1	none
Cc1ccc(S(=O)(=O)N2C=C(c3ccccc3)c3ccccc3-c3ccccc32)cc1	none (no result: GASC-1 inh, HTRA1 inhibitor)
Cc1ccc(-c2nc(N)sc2CC(=O)OCC(=O)NC2CCCC(C)C2C)cc1 (stereo unspecified)	none
O=Cc1cc(N=Nc2cccc(C(=O)O)c2)ccc1O	none
Cc1ccc(S(=O)(=O)Nc2ccc(Nc3nccn4c(-c5cccc(OC(F)(F)F)c5)cnc34)cc2)cc1	none (no result: GASC-1 inh, HTRA1 inhibitor)
CSCCC(c1nc2ccccc2[nH]1)n1c(/C=C/c2ccc(F)c(F)c2)nc2ccccc21 (stereo unspecified)	none (no result: GASC-1 inh, HTRA1 inhibitor)
Cc1cc(Br)cc(/C=N/NC(=O)c2ccc3c(c2)OCO3)c1O	none
COC(=O)C1CCN(C(=O)COC(=O)CNC(=O)c2ccc(Cl)cc2Cl)CC1	SIAE inh 20 | SIAE confirm inactive
Cc1ccc(-n2c(SCc3cccc(F)c3)nc3sc4c(c3c2=O)CCCC4)cc1	none (no result: GASC-1 inh, HTRA1 inhibitor)
COc1ccccc1C/C(N)=N/OC(=O)c1cccc([N+](=O)[O-])c1	none
CC1(C(=O)NS(=O)(=O)C2CC2)CCCN(C(=O)COCc2ccccc2)C1 (stereo unspecified)	none (no result: GASC-1 inh, HTRA1 inhibitor)
O=C(Nc1cc(S(=O)(=O)N2CCOCC2)ccc1N1CCCCC1)c1cc(-c2ccccn2)nc2ccccc12	SIAE inh 18 | SIAE confirm inactive
COC(=O)C[C@H]1CC[C@@H]2[C@H](COc3ccc(NC(=O)c4cccc(Cl)c4)cc3C(=O)N2C)O1	none (no result: GASC-1 inh, HTRA1 inhibitor)
COc1ccc(C#Cc2c(-c3ccccc3OC)oc3ccccc23)cc1	none (no result: GASC-1 inh, HTRA1 inhibitor)
O=C1CCCc2oc3ccc(NS(=O)(=O)c4cccc5cccnc45)cc3c21	none
C[C@@H]1CCN(C2CC2)S(=O)(=O)c2ccc(N3CCC[C@@H]3C)cc2O1	none (no result: GASC-1 inh, HTRA1 inhibitor)
CC(Sc1nnc(NC2CCCCC2)s1)C(=O)Nc1ccc2c(c1)C(=O)c1ccccc1C2=O (stereo unspecified)	SIAE inh 24 | SIAE confirm inactive
COc1ccc(CNC(=O)CCNC(=O)N2CC(=O)Nc3ccccc32)cc1	SIAE inh active (no result: GASC-1 inh) | SIAE confirm inactive
O=C1Nc2ccccc2C1=Nc1ccc2[nH]c3ccccc3c2c1	SIAE inh 17 (no result: GASC-1 inh) | SIAE confirm inactive
Cc1cccc(-c2nc(Nc3ccc(N4CCOCC4)cc3)c3ccccc3n2)c1	SIAE inh 30 | SIAE confirm inactive
Cc1nc2c3ccccc3nc(NNC(=O)CCC(=O)N3CCCC(C)C3)n2n1 (stereo unspecified)	SIAE inh 19 | SIAE confirm inactive
Cc1cc2ccccn2c1C(=O)c1cc([N+](=O)[O-])cc([N+](=O)[O-])c1	none
Cc1csc(Nc2ccc(Cl)cc2)n1	SIAE inh 19.0 | SIAE confirm inactive
O=C(O)c1cccc(S(=O)(=O)Nc2ccc3[nH]c(=O)[nH]c3c2)c1	none
O=C1CC(=O)N(Cc2ccco2)C(=S)N1	none (no result: mABHD4 FP, SIAE inh, PRMT1 inh)
COC(=O)COc1ccc(-c2nn(C)c(=O)c3ccccc23)cc1	SIAE inh 20 | SIAE confirm inactive
O=C(O)c1cccc(-n2sc3ccccc3c2=O)c1	SIAE inh 18.4, PRMT1 inh 93.0 | SIAE confirm inactive
Clc1ccc(CN2CCN(c3ncc(Cc4ccccc4)cn3)CC2)c(Cl)c1	none (no result: GASC-1 inh, HTRA1 inhibitor)
CC(C)(C)N(Cc1cn(Cc2ccccc2)nn1)S(=O)(=O)c1ccc(N2CCCC2)cc1Br	none (no result: GASC-1 inh, HTRA1 inhibitor)
C=CCN1C(=O)[C@@H](CC(=O)N2CCOCC2)[C@]2(C(=O)OC)CCCCC=C12	none (no result: GASC-1 inh, HTRA1 inhibitor)
O=C(Nc1ccc(C(F)(F)F)cc1)OC1CC2CC1[C@H]1CCCCN1C2 (stereo partly specified)	none (no result: GASC-1 inh, HTRA1 inhibitor)
O=C(CC[C@H]1O[C@@H](n2ccc(=O)[nH]c2=O)[C@H](O)[C@@H]1O)N[C@H](Cc1ccccc1)C(=O)NCCCc1ccccc1	none (no result: GASC-1 inh, HTRA1 inhibitor)
S=c1[nH]nc(-c2cc(-c3ccccc3)n[nH]2)n1/N=C/c1c(Cl)cccc1Cl	none
Clc1cccc(CNC2CCC23CCCCC3)c1 (stereo unspecified)	none (no result: GASC-1 inh, HTRA1 inhibitor)
CCCCCC[C@H](CN(CCCC)S(C)(=O)=O)c1ccccc1	none (no result: GASC-1 inh, HTRA1 inhibitor)
COc1cc(C=NNC(=O)Cn2nc(C)cc2C)ccc1OC(=O)C1CC1	SIAE inh 20 | SIAE confirm inactive
COc1cc(S(=O)(=O)NCCCN2CCOCC2)ccc1-n1cnnn1	SIAE inh 17 | SIAE confirm inactive
Oc1cc2c(cc1O)C(c1ccccc1)CNCC2 (stereo unspecified)	none
Cc1cccc(Cn2cc(COC(=O)N3CCCC3)nn2)c1	none (no result: GASC-1 inh, HTRA1 inhibitor)
COC(=O)[C@H](C)N(Cc1cn(Cc2ccccc2)nn1)S(=O)(=O)c1ccccc1Br	none (no result: GASC-1 inh, HTRA1 inhibitor)
CC1=NN(c2ccc(C(=O)O)c(N)c2)C(=O)C1	SIAE inh 18 | SIAE confirm inactive
COc1ccccc1C(=O)NNC(=O)c1ccc2ccccc2c1O	SIAE inh 20 (no result: GASC-1 inh) | SIAE confirm inactive
O=C(NCC1CCCCC1)c1ccc2nc([C@@H]3O[C@H](CO)[C@H](O)[C@H](O)[C@H]3O)[nH]c2c1	none (no result: GASC-1 inh, HTRA1 inhibitor)
N=c1n(CCN2CCOCC2)c2ccccc2n1CC(=O)c1ccc(Cl)c(Cl)c1	SIAE inh 19 | SIAE confirm inactive
CC1(C)CC(=O)C2=C(C1)N=c1s/c(=C/c3ccc(F)c(F)c3)c(=O)n1C2c1ccc(F)cc1 (stereo unspecified)	none
CCn1cc(C(=O)N2CCN(Cc3ccc(C)cc3)CC2)c(=O)c2ccc(C)nc21	none (no result: GASC-1 inh, HTRA1 inhibitor)
Cc1c(/C=N/NC(=O)c2ccccc2O)c2ccccn2c1C(=O)c1ccc(F)cc1	SIAE inh 37.0 | SIAE confirm inactive
CC(C)(Oc1ccc(Cl)cc1)C(=O)O/N=C(\N)c1ccncc1	SIAE inh 18 | SIAE confirm inactive
CCCCN(C(=O)C1=COCCO1)c1c(N)n(CCC)c(=O)[nH]c1=O	SIAE inh 20 | SIAE confirm inactive
O=C(CSc1nnc2ccccn12)NC(=O)c1ccccc1	SIAE inh 17 | SIAE confirm inactive
O=C(CNc1ccc2ccccc2c1)N/N=C/c1cc2ccccc2nc1Cl	SIAE inh 18 | SIAE confirm inactive
CCCC1CCC2(CC1)CCC2OC(=O)Nc1cc(C)cc(C)c1 (stereo unspecified)	none (no result: GASC-1 inh, HTRA1 inhibitor)
O=C(Nc1cc(Cl)cc(Cl)c1)N[C@@H]1CC[C@@H](CCNS(=O)(=O)c2cccc(F)c2)O[C@@H]1CO	none (no result: GASC-1 inh, HTRA1 inhibitor)
O=c1c(Cc2c(F)cccc2Cl)c(O)ccn1CCc1c[nH]c2ccccc12	SIAE inh 23 | SIAE confirm inactive
CC(C)C(C#CC1CC1)N(Cc1ccc2c(c1)OCO2)C(N)=NC(=O)/C=C/c1ccccc1 (stereo unspecified)	none (no result: GASC-1 inh, HTRA1 inhibitor)
COCCNc1nc(Oc2cccc3ccccc23)c2sccc2n1	none (no result: GASC-1 inh, HTRA1 inhibitor)
O=C(c1ccc(Cl)cc1)N1CCC2CC1c1cc(-c3ccccc3)ccc12 (stereo unspecified)	SIAE inh 21 (no result: GASC-1 inh) | SIAE confirm inactive
